Shown are actives, neighbours in structure and some others; about 2.1% of the full set was active somewhere.
MT stabilizer – microtubule stabilizers in HeLa cells; HeLa tubulin immunostaining HCS, 24 h; share of cells brighter than vehicle mean+2SD; % tubulin-high responders, % at 10 µM; hit rate 0.83% among 200,000; AID 2205;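 active means plate Z-score above 3 for both tubulin-high and condensed-nucleus cell shares, with cell loss under 80%, at 10 µM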;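 further: anti alpha tubulin signal scored within the nucleus-defined area of each cell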
Ba/F3 V617F tox – reduce viability of Ba/F3 cells dependent on JAK2V617F. Ba/F3 EpoR-JAK2V617F viability, ATP luminescence. inhibition, % at 5.6 µM. hit rate 1.1% among 220,000. AID 1446;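 active means inhibition above the campaign mean plus 3 SD over all tested compounds, cut at about 24% in these data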;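 further: cytokine-independent growth of Ba/F3 cells driven by EpoR plus mutant JAK2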
bCat nuc transl – modulators of beta-catenin nuclear translocation. HeLa beta-catenin nuclear translocation, immunofluorescence imaging. nuclear translocation activity, % at 5 µM. hit rate 0.3% among 190,000. AID 1665;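 active means nuclear translocation activity above 50% at 5 µM, with a well cell count of 50 or more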;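 further: per-cell ratio of nuclear to cytoplasmic median beta-catenin stain intensity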
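Read-out: Nuclear/cytoplasmic beta-catenin signal ratio, % activation | Assay system: Human HeLa cell line | Times: 24 h compound exposure at 37°C, 5% CO2 | Signal: Fluorescence imaging of beta-catenin antibody stain plus DAPI | Dosing: 5 µM primary, 0.02–20 µM confirmation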
KLF5 inh – inhibitors of KLF5 expression. DLD-1 KLF5 promoter-luciferase reporter, luminescence. inhibition, % at 5 µM. hit rate 0.23% among 290,000. AID 1700;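 active means inhibition above a per-plate limit of that plate's mean compound inhibition plus 3 SD, cut at about 60% in these data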;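 further: higher means less KLF5 promoter-driven luciferase light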
IEC-6 tox – counter-screen for KLF5 inhibitors: cytotoxicity in IEC-6 cells | inhibition, % at 5 µM | IEC-6 cytotoxicity, luminescence viability | AID 1825 | hit rate 0.78% among 290,000; in the data active means inhibition above about 22%
BaF3 parental – counter-screen for JAK2V617F inhibitors: parental Ba/F3 viability inhibitors; AID 1486; hit rate 1.1% among 220,000; inhibition, % at 5.6 µM; CellTiter-Glo ATP luminescence;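 active means inhibition above a per-campaign cutoff, the mean inhibition of all tested compounds plus 3 SD, cut at about 27% in these data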
Numbers stand for hits; . = inactive; / = no result given.

SMILES	MT stabilizer	Ba/F3 V617F tox	bCat nuc transl	KLF5 inh	IEC-6 tox	BaF3 parental
CC1C/C(=C\c2cccnc2)C(=O)/C(=C/c2cccnc2)C1 (configuration not stated)	32	.	.	.	.	.
Cc1c(N/N=C(\C#N)C(=O)c2ccc(Cl)cc2)c(=O)n(-c2ccccc2)n1C	.	31	.	.	.	62
O=C(CSc1nc(-c2ccco2)cc(C(F)(F)F)n1)Nc1ccc2c(c1)OCO2	29	.	.	.	.	.
CCC(=Nc1ccccc1OC)C1=C(O)CC(c2ccccc2)CC1=O (configuration not stated)	15.1	.	.	.	.	.
COc1cccc(OC)c1-c1nn2c(-c3cc(-c4ccccc4)n[nH]3)nnc2s1	40.2	.	.	.	.	.
CN(C(=O)COc1ccccc1C(=O)NCCOc1ccccc1)c1ccccc1	.	.	.	.	.	36
Cc1ccc(NC(=O)Cn2sc3nc(C)cc(C)c3c2=O)c(Cl)c1	/	.	.	.	.	.
Cc1cc(/C=N/NC(=O)c2cccc(F)c2)c(C)n1-c1ccccc1	16	.	.	.	.	.
CC1Cc2ccccc2N1C1=NS(=O)(=O)c2ccccc21 (configuration not stated)	.	.	.	.	.	.
FC(F)Oc1ccc(-n2cc(-c3ccc(Cl)cc3)[n+]3c2CCCCC3)cc1	/	54	.	.	.	62
COc1cc(/C=C/c2nnc3c4ccccc4ncn23)cc(OC)c1OC	.	28	.	.	.	43
C=CCNC(=O)COc1ccc(S(=O)(=O)N2CCCC2)cc1	.	.	.	.	.	.
CCOC(=O)C1CCN(c2c(NCc3ccc(C(=O)N(C)Cc4ccccc4)cc3)c(=O)c2=O)CC1	.	.	.	.	.	.
O=C1NC(c2ccccc2Cl)Nc2ccccc21 (configuration not stated)	27	.	.	.	.	.
Cc1cc(C(=O)CSc2nc3ccccc3[nH]2)c(C)n1CC1CCCO1 (configuration not stated)	.	.	.	.	.	40
CCOC(=O)C1=C(CS(=O)(=O)c2ccc(C)cc2)NC(=O)NC1c1cc(OC)c(O)c(OC)c1 (configuration not stated)	/	/	/	.	.	/
CC1CCN(c2ccc3nnc(CCC(=O)NCCCOC(C)C)n3n2)CC1	/	/	/	.	.	/
CCS(=O)(=O)N1CCCC(c2nc(-c3cccc(OC)c3)no2)C1 (configuration not stated)	.	.	.	.	.	96
CCN(CC)c1ccc(C(=O)OCc2c(C)noc2C)cc1	.	.	.	.	.	.
COc1ccc(N=Nc2cc(-c3ccccc3)ccc2O)cc1	/	/	/	.	.	/
Cc1ccc2c(c1)nnn2C1CCN(S(=O)(=O)c2ccc(C(=O)N3CC(C)CC(C)C3)cc2)CC1 (configuration not stated)	20	.	.	.	.	.
CCN(C1CCCCC1)S(=O)(=O)c1ccc(S(=O)(=O)NCc2ccncc2)cc1	.	44.6	/	.	.	55.1
N#C/C(=N\Nc1cccc(C(F)(F)F)c1)C(=O)c1ccsc1	/	.	.	.	.	32.2
CC1=CC(C)(C)N2C(=O)C(=O)c3cc(OC(=O)c4ccco4)cc1c32	.	69	.	.	88	53
CCC(CO)[n+]1c(C)cc(/C=C2\Sc3ccccc3N2Cc2ccccc2)cc1C (configuration not stated)	.	68.5	.	.	.	61.2
SMILES	MT stabilizer	Ba/F3 V617F tox	bCat nuc transl	KLF5 inh	IEC-6 tox	BaF3 parental
C/C(=N\NC(=S)Nc1ccc(F)cc1)C1CC1	.	.	.	.	.	92
CCC(C(=O)NCc1ccc(C)o1)n1nc(C)c2c(C)n(-c3ccccc3)nc2c1=O (configuration not stated)	/	/	/	.	.	/
CCN(CC)CCSc1nnc2c3ccccc3n(Cc3ccccc3)c2n1	/	29.4	.	.	.	48.8
CCCCOC(=O)/C=C/c1ccc(OC(=O)OC)c(OC(=O)OC)c1	.	.	.	.	.	.
CC(=O)N1c2ccc(Cl)cc2C2C=CCC2C1c1cccc2ccccc12 (configuration not stated)	12	.	82	.	.	.
CCN(CC)S(=O)(=O)c1ccc(OC)c(N)c1	.	.	.	.	.	.
CCOc1ccccc1C1CC(=O)Nc2cc(OC)c(OC)c(OC)c21 (configuration not stated)	.	.	.	.	.	.
Cc1cc(/C=C2\SC(=Nc3ccc(F)cc3)NC2=O)c(C)n1-c1ccc(S(N)(=O)=O)cc1	.	.	160	.	.	.
O=C(Nc1nccs1)C12CC3CC(C1)CC(C(=O)Nc1nccs1)(C3)C2	.	50	.	.	.	.
